Screening data (PubChem)
T cruzi growth-1 – T. cruzi proliferation inhibition | AID 624255 | T. cruzi beta-gal in NIH3T3, GalScreen luminescence, 90 h | inhibition, % at 8.34 µM | 5.9% of 77,000 active;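 active = mean inhibition above about 93%, with at least 55% of replicates each passing it, limit read from the data, passing the limit was not always enough; inconclusive = only one of those two conditions holds; inactive = neither condition holds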
IDH1 mut inh – blocks human IDH1 R132H reductase activity. inhibition, % at 10 µM. 0.18% of 70,000 active. diaphorase/resazurin fluorescence, 60 min. AID 624101. O75874; in the data active = inhibition above about 34%; inconclusive = no clear call, values can overlap the other calls; inactive = below about 11%
Target sequence (O75874 whole entry R132H): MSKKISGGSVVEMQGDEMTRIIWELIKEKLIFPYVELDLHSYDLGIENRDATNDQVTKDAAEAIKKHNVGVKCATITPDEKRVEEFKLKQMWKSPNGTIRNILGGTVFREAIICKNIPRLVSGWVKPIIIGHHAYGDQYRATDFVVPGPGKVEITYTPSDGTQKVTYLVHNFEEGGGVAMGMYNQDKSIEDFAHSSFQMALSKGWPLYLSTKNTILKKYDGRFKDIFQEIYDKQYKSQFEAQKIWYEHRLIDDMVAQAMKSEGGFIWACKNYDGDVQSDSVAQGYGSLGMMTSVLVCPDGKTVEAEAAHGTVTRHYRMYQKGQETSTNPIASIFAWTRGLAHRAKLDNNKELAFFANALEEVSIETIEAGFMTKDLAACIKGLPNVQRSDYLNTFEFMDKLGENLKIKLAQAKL
Pf Dd2 inh – blocks growth of Plasmodium falciparum Dd2 parasites | P. falciparum Dd2 growth, SYBR Green, 72 h; hits give low values | activity change, % at 10 µM | 2.3% of 94,000 active | AID 1159554; in the data active = activity change below about -80%; inconclusive = no clear call, values can overlap the other calls
GASC1 inh – inhibitors of human demethylase GASC-1 KDM4C; GST-KDM4C 2-372, H3K9me3 peptide, LANCE TR-FRET; Q9H3R0; inhibition, % at 12.5 µM; 0.15% of 96,000 active;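 active = mean replicate inhibition above about 25%, with at least 55% of replicates also reaching it, limit read from the data, passing the limit was not always enough; inconclusive = only one of those two conditions met; inactive = neither condition met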
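Compound: one test concentration per compound; Material: GST-GASC-1 enzyme fragment 2-372; Amount: GASC-1 enzyme at 10 nM final in reaction; Also added: H3K9me3 peptide substrate, Fe(II), 2-oxoglutarate; Technique: LANCE TR-FRET; Times: 30 min demethylation and 1 h detection at room temperature.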
T cruzi growth-2 – blocks T. cruzi growth in NIH3T3 host cells; shares compounds with T cruzi growth-1; T. cruzi beta-gal in NIH3T3, GalScreen luminescence, 90 h; inhibition, % at 8.35 µM; 72% of 5,600 active; AID 651739;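 active = mean replicate inhibition above about 95% and at least 55% of replicates individually reaching it, limit read from the data; inconclusive = only one of the two criteria is met; inactive = neither criterion is met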
T cruzi growth-3 – blocks T. cruzi growth in NIH3T3 host cells; inhibition, % at 2.09 µM; T. cruzi beta-gal in NIH3T3, GalScreen luminescence, 90 h; AID 651740; shares compounds with T cruzi growth-1; 21% of 5,600 active;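 active = mean inhibition above about 95%, with at least 55% of replicates also reaching it, limit read from the data; inconclusive = meets just one of the two conditions; inactive = meets neither condition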
3T3 cytotox – kills mouse NIH/3T3 fibroblasts; 14% of 5,600 active; NIH/3T3 viability, CellTiter-Glo ATP luminescence, 90 h; AID 651742; cytotoxicity (signal decrease), % at 8.35 µM; shares compounds with T cruzi growth-1;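 active = mean signal decrease across replicates above about 35% based on untreated-well scatter, with enough replicates individually passing, limit read from the data; inconclusive = no rule stated though some were filed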
NIH3T3 tox 2 – cytotoxicity in mouse NIH/3T3 fibroblasts. NIH/3T3 viability, CellTiter-Glo ATP luminescence, 90 h. inhibition, % at 24.9 µM. shares compounds with T cruzi growth-1. 56% of 5,600 active;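 active = mean loss of cell viability signal at or above a set limit, and enough replicates individually reaching it; inconclusive = meets only the mean limit or only the replicate share; inactive = meets neither condition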
Hits are given with their value; . = inactive; ? = inconclusive; / = not tested or not shown; + = active, no number. Hits are enriched below; roughly 5.8% of the tested compounds scored in any of these assays.

SMILES	T cruzi growth-1	IDH1 mut inh	Pf Dd2 inh	GASC1 inh	T cruzi growth-2	T cruzi growth-3	3T3 cytotox	NIH3T3 tox 2
COc1ccc2c3c(n(C)c2c1)[C@@H](CO)N(Cc1ccncc1)CC31CCN(C(=O)C2CC2)CC1	/	/	.	/	/	/	/	/
COCC#Cc1ccc([C@H]2[C@@H](CO)N3CCCCN(S(=O)(=O)c4ccccc4C)C[C@@H]23)cc1	.	/	.	.	/	/	/	/
C[C@@H]1CN([C@@H](C)CO)C(=O)c2cccc(NC(=O)Nc3ccc4c(c3)OCO4)c2O[C@@H]1CN(C)Cc1ccc(Oc2ccccc2)cc1	.	/	.	.	/	/	/	/
CC(C)NC[C@@H]1[C@H](c2ccc(C3=CCCCC3)cc2)[C@H](CO)N1C(=O)NC(C)C	121	/	.	.	106	98	.	105
C[C@H](CO)N1C[C@H](C)[C@@H](CN(C)CC2CCCCC2)OCCCC[C@H](C)Oc2ccc(NC(=O)Nc3ccccc3)cc2C1=O	.	.	.	.	/	/	/	/
C[C@@H]1CN([C@@H](C)CO)S(=O)(=O)c2ccc(C#CCN(C)C)cc2O[C@H]1CN(C)C(=O)C1CCC1	104	/	.	.	108	99	.	.
C[C@H](CO)N1C[C@H](C)[C@H](CN(C)Cc2ccccc2)Oc2c(NC(=O)c3cnccn3)cccc2C1=O	.	/	.	.	/	/	/	/
COc1ccccc1NC(=O)N1CCCCN2[C@H](C1)[C@H](c1ccc(C#CC3CC3)cc1)[C@@H]2CO	100	/	.	/	105	.	.	30
C[C@H](CO)N1C[C@H](C)[C@H](CN(C)Cc2cccc(O)c2)OCc2ccccc2-c2c(n(C)c3ccccc23)C1=O	/	/	.	/	/	/	/	/
C[C@@H]1CN([C@@H](C)CO)C(=O)c2cc(NC(=O)Cc3cn(C)c4ccccc34)ccc2O[C@@H]1CN(C)Cc1ccc(Oc2ccccc2)cc1	93	.	.	.	96	?	.	76
CCS(=O)(=O)N1CC2(C1)CN(S(=O)(=O)c1ccccc1)[C@@H](CO)c1c2c2ccc(OC)cc2n1C	/	/	.	.	/	/	/	/
CCC(=O)N1CCCCN2[C@@H](CO)[C@H](c3ccc(-c4ccc(F)cc4)cc3)[C@@H]2C1	101	/	.	.	.	.	.	61
CN(C)C(=O)c1ccc(-c2ccc([C@H]3[C@@H](CO)N4CCCCN(C(=O)C5CCCC5)C[C@H]34)cc2)cc1	102	/	.	/	105	101	.	39
CCCC#Cc1ccc([C@@H]2[C@H]3CN(S(=O)(=O)c4ccccc4C)CCCCN3[C@H]2CO)cc1	111	/	.	.	96	?	?	106
C[C@@H]1CN([C@@H](C)CO)S(=O)(=O)c2ccc(-c3ccncc3)cc2O[C@H]1CN(C)C(=O)Nc1ccc(F)cc1	102	/	.	.	101	.	.	64
Cc1ccc(-c2ccc([C@@H]3[C@H]4CN(C(=O)c5ccc(F)cc5)CCCCN4[C@H]3CO)cc2)cc1	111	/	.	.	103	.	.	85
CS(=O)(=O)N(CC(=O)Nc1cccc([N+](=O)[O-])c1)Cc1ccc(Cl)cc1	/	.	/	/	/	/	/	/
C[C@@H]1CN([C@H](C)CO)S(=O)(=O)c2ccc(C#Cc3ccccn3)cc2O[C@H]1CN(C)Cc1ccc(F)cc1	127	.	.	.	104	.	.	93
O=C(Nc1ccc2c(c1)[C@@H]1C[C@H](CC(=O)N3CCc4ccccc4C3)O[C@H](CO)[C@@H]1O2)Nc1ccccc1F	/	.	.	.	/	/	/	/
CN(C)c1ccc2c(c1)[C@H]1C[C@H](CC(=O)NCc3ccc(Oc4ccccc4)cc3)O[C@@H](CO)[C@H]1O2	131.9	.	.	.	107.0	105.0	.	?
Cc1noc(C)c1NC(=O)Nc1ccc2c(c1)C(=O)N(C)[C@H]1CC[C@H](CC(=O)N[C@H]3CCN(Cc4ccccc4)C3)O[C@H]1CO2	106.0	/	.	.	.	.	.	.
C[C@H](CO)N1C[C@H](C)[C@H](CN(C)Cc2ccc3c(c2)OCO3)OCCCC[C@H](C)Oc2ccc(NC(=O)Nc3ccccc3)cc2C1=O	103	.	.	.	106	.	.	104
CO[C@@H]1CN(C)C(=O)c2cc(NC(=O)c3ccccc3F)ccc2OC[C@H](C)N(C(=O)c2ccccc2F)C[C@H]1C	.	.	.	.	/	/	/	/
